Measurements pooled from the literature.
Compare with care: the assays were run in different laboratories.
Read-out: enzyme activity
Mode: inhibitor
INSR: Insulin receptor (INSR, Homo sapiens, UniProt P06213)
INSR phosphorylated: Insulin receptor, phosphorylated (INSR, Homo sapiens, UniProt P06213)

| target | technique | concentration | remaining activity [%] | SMILES |
| --- | --- | --- | --- | --- |
| INSR | – | 10 µM | 75 | Nc1nc(NC2CCCCC2)sc1C(=O)c1ccccc1 |
| INSR | – | 10 µM | 101 | CCCOc1ccc(OC)c(F)c1C(=O)c1ccc(C(=O)N[C@@H]2CNC[C@H]2NC(=O)c2ccc3[nH]ncc3c2)cc1 |
| INSR | – | 5 µM | 98.4 | O=C(Nc1cnn(-c2csc(C(=O)NC3COC3)c2)c1)Nc1ccccc1Cl |
| INSR | radiometric | 1 µM | 112 | CC(C)(C)c1nc2c(s1)c1nc(N)ncc1c1ccc(NS(=O)(=O)c3c(F)cccc3F)c(F)c12 |
| INSR phosphorylated | – | 10 µM | 89 | Cc1ccc(NC(=O)c2ccc(C)c(C(F)(F)F)c2)cc1C#Cc1nn(C2CCC(O)CC2)c2ncnc(N)c12 (stereo not drawn) |
| INSR | – | 1 µM | 97 | COc1cc(Cl)c(C(=O)N[C@@H](CN[C@H]2CC[C@@H](N)CC2)Cc2ccc(C#N)cc2)cc1-c1ccc(CN[C@H](C)c2ccc(C)cc2)o1 |
| INSR phosphorylated | – | 10 µM | 95 | CCN(CC)c1ccc(C2=NNC(=O)CC2C)cc1[N+](=O)[O-] (stereo not drawn) |
| INSR | radiometric | 1 µM | 103 | Cc1cnc(NC2CCOCC2)nc1-n1cnc(C(=O)NC(CN)c2cc(F)cc(Cl)c2)c1 (stereo not drawn) |
| INSR | – | 0.1 µM | 132 | Cc1[nH]c(/C=C2\C(=O)Nc3ccc(F)cc32)c(C)c1C(=O)N[C@H]1CCN(C(=O)N(C)C)C1 |
| INSR | radiometric | 10 µM | 84 | COc1cc(Nc2cnc(C#N)c(O[C@H](C)CN(C)C)n2)ncc1-c1cnn(C)c1 |
| INSR | – | 10 µM | 99 | Cn1c(=O)n(-c2ccc(C(C)(C)C#N)cc2)c2c3cc(-c4cnc5ccccc5c4)ccc3ncc21 |
| INSR | – | 10 µM | 88 | Nc1nc(Nc2ccccc2)sc1C(=O)c1c(F)cccc1F |
